According to ChEMBL document CHEMBL1156291, “Design of potent and selective GSK3beta inhibitors with acceptable safety profile and pharmacokinetics” (Bioorg Med Chem Lett, 2010):
Values after ≈ are worked out from the molar mass of the structure shown.

Experiments:
[1] = biological target: T1, Cytochrome P450 1A2 (Homo sapiens, UniProt P05177); assay: Inhibition of human recombinant CYP1A2; assay type: ADME
T1 sequence (P05177 whole entry): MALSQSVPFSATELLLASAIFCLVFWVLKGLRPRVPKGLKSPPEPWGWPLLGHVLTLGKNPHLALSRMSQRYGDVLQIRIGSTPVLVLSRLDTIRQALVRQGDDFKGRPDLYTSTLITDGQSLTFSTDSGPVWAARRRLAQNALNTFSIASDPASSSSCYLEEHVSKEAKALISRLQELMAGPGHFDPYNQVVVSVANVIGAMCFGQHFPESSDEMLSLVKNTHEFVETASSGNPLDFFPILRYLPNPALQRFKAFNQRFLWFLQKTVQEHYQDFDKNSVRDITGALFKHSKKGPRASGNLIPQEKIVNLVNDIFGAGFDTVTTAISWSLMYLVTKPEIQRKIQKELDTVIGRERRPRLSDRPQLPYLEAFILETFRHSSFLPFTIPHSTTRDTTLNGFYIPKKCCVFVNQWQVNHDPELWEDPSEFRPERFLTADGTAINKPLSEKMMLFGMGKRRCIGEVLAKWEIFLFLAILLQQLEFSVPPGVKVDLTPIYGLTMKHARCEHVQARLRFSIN
In short: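 Human recombinant CYP1A2 with 3-cyano-7-ethoxycoumarin as probe substrate. Fluorescence read at Ex 410 nm / Em 460 nm. IC50 determined.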

[2] = Lipophilicity, log D at pH 7.4; assay type: physicochemical; settings: buffer
[3] = biological target: Albumin (Homo sapiens, UniProt P02768); assay: Binding affinity to human serum albumin; assay type: ADME; settings: isolated protein
Albumin, sequence (P02768 whole entry): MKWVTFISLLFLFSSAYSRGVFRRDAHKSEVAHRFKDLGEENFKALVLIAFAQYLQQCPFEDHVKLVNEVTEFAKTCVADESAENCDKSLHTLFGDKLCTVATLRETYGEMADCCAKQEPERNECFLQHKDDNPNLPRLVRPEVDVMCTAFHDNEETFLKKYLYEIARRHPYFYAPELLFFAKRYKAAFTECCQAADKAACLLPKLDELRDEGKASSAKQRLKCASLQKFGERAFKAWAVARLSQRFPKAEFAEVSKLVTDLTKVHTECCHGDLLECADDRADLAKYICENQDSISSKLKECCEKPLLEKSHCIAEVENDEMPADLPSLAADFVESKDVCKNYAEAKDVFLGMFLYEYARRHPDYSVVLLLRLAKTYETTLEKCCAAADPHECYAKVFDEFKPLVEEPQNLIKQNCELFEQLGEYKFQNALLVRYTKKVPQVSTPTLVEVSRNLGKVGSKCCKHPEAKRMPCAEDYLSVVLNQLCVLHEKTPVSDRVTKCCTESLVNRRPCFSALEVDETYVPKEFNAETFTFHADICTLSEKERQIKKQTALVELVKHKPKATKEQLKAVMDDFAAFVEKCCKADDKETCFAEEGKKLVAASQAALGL

[4] = Solubility of the compound; assay type: physicochemical
In short: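 Solubility measured by nephelometry.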

[5] = Metabolic stability in mouse liver S9 fraction assessed as compound remaining after 15 mins; assay type: ADME, subcellular; settings: read-out: Activity
In short: (§1)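 Compound exposed for 15 min to hepatic S9 fraction, human or mouse according to the line. Read-out is percent of parent compound remaining.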

[6] = tested on: Caco-2; assay: Permeability across human Caco-2 cells assessed as compound transport per hr; assay type: ADME, cell-based
[7] = Metabolic stability in human liver S9 fraction assessed as compound remaining after 15 mins; assay type: ADME, subcellular; settings: read-out: Activity; in short: as §1
[8] = biological target: Cytochrome P450 1A2 (Homo sapiens) (UniProt P05177); assay: Inhibition of human recombinant CYP1A2 by kinetic assay
[9] = biological target: hERG (KCNH2) (Homo sapiens, UniProt Q12809); assay: Inhibition of human ERG at 10 uM
hERG (KCNH2), sequence (Q12809 whole entry): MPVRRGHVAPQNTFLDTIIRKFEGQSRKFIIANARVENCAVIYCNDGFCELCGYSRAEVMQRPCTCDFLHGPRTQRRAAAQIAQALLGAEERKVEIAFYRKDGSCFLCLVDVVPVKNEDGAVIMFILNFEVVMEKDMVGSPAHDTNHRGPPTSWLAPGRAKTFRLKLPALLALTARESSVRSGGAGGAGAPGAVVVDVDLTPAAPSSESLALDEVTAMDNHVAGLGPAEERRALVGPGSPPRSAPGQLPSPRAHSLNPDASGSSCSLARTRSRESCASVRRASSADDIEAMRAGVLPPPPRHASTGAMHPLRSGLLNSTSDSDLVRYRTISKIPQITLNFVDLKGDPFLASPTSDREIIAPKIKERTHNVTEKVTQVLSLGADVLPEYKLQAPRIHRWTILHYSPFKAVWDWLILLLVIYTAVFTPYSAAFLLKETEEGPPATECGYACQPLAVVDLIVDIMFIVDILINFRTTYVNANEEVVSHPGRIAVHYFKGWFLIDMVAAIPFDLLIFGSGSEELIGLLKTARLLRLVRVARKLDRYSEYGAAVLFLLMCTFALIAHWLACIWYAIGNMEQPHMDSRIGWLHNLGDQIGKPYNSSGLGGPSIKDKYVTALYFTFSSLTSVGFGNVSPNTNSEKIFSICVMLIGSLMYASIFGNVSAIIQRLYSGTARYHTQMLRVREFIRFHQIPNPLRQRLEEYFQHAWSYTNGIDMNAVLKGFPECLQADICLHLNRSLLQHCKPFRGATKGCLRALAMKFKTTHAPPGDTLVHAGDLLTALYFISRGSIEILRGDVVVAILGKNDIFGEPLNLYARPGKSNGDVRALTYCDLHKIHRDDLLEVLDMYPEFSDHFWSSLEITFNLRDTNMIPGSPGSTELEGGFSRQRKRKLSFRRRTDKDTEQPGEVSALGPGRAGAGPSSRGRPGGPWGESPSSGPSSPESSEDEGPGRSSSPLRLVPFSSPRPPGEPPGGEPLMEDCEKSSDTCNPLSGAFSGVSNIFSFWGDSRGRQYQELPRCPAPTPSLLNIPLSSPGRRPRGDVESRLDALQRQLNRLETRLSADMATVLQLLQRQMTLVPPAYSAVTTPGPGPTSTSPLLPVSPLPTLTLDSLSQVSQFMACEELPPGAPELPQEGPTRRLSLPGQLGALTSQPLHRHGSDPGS

[10] = biological target: Cytochrome P450 3A4 (Homo sapiens, UniProt P08684); assay: Inhibition of human recombinant CYP3A4; assay type: ADME
Cytochrome P450 3A4, sequence (P08684 whole entry): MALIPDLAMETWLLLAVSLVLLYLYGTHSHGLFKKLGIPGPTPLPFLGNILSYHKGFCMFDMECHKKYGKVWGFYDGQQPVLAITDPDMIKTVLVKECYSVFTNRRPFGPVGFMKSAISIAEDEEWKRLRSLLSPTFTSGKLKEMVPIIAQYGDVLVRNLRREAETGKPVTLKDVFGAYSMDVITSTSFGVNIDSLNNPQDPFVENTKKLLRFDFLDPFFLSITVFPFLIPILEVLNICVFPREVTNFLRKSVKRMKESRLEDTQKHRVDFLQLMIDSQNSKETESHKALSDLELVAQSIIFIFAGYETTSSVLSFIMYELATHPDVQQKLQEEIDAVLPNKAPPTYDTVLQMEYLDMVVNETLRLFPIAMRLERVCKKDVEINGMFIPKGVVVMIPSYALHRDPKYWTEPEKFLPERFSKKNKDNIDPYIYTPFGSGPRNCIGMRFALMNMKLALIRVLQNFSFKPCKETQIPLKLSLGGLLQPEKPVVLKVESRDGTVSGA

[11] = biological target: Cytochrome P450 2C9 (Homo sapiens, UniProt P11712); assay: Inhibition of human recombinant CYP2C9; assay type: ADME
Cytochrome P450 2C9, sequence (P11712 whole entry): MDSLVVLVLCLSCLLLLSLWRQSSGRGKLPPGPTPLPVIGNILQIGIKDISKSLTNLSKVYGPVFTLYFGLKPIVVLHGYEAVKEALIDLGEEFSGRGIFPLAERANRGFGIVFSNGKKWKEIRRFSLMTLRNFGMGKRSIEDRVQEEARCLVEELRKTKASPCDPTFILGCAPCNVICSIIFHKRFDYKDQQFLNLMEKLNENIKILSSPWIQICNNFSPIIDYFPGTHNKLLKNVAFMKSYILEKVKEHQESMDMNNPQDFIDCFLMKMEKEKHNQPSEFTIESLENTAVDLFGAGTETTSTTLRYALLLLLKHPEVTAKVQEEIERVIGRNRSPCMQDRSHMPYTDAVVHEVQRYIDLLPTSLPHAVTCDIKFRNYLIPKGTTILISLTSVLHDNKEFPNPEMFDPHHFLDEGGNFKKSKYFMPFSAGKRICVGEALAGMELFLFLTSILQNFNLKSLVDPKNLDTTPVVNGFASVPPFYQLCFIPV

[12] = biological target: Cytochrome P450 2C19 (Homo sapiens, UniProt P33261); assay: Inhibition of human recombinant CYP2C19; assay type: ADME
Cytochrome P450 2C19, sequence (P33261 whole entry): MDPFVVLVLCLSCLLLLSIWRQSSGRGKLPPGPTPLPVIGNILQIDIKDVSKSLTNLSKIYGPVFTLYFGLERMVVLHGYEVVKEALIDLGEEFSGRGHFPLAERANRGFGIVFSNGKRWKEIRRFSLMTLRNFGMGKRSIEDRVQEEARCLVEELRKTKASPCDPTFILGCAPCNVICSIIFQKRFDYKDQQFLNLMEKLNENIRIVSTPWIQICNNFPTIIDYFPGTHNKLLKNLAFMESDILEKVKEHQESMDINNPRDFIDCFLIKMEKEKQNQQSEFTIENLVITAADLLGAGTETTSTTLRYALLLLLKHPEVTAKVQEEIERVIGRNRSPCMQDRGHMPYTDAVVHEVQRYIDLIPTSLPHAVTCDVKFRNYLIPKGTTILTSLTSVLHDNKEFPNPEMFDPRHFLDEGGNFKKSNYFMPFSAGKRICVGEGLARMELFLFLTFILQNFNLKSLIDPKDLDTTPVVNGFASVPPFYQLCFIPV

[13] = biological target: Cytochrome P450 2D6 (Homo sapiens, UniProt P10635); assay: Inhibition of human recombinant CYP2D6; assay type: ADME
Cytochrome P450 2D6, sequence (P10635 whole entry): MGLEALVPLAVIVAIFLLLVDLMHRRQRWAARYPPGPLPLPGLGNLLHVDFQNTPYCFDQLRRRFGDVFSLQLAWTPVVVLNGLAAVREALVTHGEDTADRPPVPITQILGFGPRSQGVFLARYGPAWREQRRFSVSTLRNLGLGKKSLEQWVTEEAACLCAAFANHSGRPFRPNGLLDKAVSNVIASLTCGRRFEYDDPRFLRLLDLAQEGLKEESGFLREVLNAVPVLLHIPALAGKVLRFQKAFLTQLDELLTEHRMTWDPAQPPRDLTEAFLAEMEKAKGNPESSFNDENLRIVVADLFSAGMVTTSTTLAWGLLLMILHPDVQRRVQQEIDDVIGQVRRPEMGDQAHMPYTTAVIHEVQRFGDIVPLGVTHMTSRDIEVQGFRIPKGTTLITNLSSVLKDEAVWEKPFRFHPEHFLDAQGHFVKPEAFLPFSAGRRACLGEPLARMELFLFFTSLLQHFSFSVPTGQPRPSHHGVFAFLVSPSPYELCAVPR

[14] = biological target: Voltage-gated inwardly rectifying potassium channel KCNH2 (Homo sapiens, UniProt Q12809); assay: Inhibition of human ERG
[15] = biological target: Cyclin-dependent kinase 4 (Homo sapiens) (UniProt P11802); assay: Inhibition of CDK4 at 10 uM
[16] = biological target: Glycogen synthase kinase-3 beta (Rattus norvegicus) (UniProt P18266); assay: Inhibition of GSK3-beta assessed as tau phosphorylation
Glycogen synthase kinase-3 beta (Rattus norvegicus), sequence (P18266 whole entry, looked up): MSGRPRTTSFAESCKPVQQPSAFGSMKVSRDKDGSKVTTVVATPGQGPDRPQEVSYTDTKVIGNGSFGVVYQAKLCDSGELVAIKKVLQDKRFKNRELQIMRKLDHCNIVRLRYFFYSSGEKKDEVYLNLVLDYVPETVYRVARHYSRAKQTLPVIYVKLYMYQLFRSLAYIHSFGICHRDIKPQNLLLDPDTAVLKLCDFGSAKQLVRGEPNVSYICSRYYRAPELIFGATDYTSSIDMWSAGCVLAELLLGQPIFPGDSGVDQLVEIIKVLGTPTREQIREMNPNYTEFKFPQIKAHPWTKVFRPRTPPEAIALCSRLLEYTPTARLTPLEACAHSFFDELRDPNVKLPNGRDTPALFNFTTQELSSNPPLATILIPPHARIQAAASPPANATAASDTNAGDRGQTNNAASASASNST

[17] = biological target: Cyclin-dependent kinase 5 (Homo sapiens) (UniProt Q00535); assay: Inhibition of CDK5 at 10 uM
Cyclin-dependent kinase 5 (Homo sapiens), sequence (Q00535 whole entry, looked up): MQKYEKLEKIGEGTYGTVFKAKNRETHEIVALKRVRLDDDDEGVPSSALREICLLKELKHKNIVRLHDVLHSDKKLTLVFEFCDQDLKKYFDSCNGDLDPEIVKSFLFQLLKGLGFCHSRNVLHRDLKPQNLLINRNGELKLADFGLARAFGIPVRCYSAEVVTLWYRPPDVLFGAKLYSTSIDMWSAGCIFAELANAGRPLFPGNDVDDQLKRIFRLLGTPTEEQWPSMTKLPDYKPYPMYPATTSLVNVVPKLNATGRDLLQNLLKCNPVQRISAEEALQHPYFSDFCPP

[18] = biological target: Cyclin-dependent kinase 9 (Homo sapiens) (UniProt P50750); assay: Inhibition of CDK9 at 10 uM
Cyclin-dependent kinase 9 (Homo sapiens), sequence (P50750 whole entry): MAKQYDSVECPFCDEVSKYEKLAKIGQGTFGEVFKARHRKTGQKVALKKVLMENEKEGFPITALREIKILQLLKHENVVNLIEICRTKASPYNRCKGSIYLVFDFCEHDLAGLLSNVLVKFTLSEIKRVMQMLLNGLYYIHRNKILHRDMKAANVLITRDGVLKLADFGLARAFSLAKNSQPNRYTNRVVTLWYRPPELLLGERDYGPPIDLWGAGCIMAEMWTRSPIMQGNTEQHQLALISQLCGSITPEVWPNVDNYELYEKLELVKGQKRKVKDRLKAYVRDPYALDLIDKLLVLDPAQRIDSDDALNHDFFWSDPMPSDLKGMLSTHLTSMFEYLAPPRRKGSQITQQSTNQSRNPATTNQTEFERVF

[19] = biological target: Cyclin-dependent kinase 2 (Homo sapiens) (UniProt P24941); assay: Inhibition of CDK2 at 10 uM

IC50 [1] | logD [2] | remaining at 0.25 h [5] | solubility [4] | IC50 [8] | SMILES | other results
1900 nM |  |  |  |  | CCCC(=O)Nc1n[nH]c2cc(-c3ccsc3)ccc12 | 
> 50000 nM | < 1 |  |  |  | O=C(O)CCC(=O)Nc1n[nH]c2cc(Cl)ccc12 | Activity [3]: < 90%; solubility ([4]; read-out: solubility): 716 µg/mL (≈ 2670 µM)
 |  | 79% | < 20 µg/mL |  | O=C(Nc1n[nH]c2cc(Cl)c(-c3ccccc3)cc12)N1CCCC1 | 
 | 3.49 |  | 28 µg/mL (≈ 75.5 µM) |  | O=C(CN1CCOCC1)Nc1n[nH]c2cc(Cl)c(-c3ccccc3)cc12 | 
550 nM | 4.4 | 87% | < 20 µg/mL |  | CCCC(=O)Nc1n[nH]c2cc(Cl)c(Br)cc12 | permeability [6]: 17.25%; remaining at 0.25 h [7]: 97%
> 10000 nM |  |  |  | 390 nM | CCCC(=O)Nc1n[nH]c2cc(-c3ccccc3)ccc12 | 
< 400 nM | 3.7 | 40% | < 20 µg/mL | 80 nM | CCCC(=O)Nc1n[nH]c2cc(Cl)c(-c3ccccc3)cc12 | inhibition at 10 µM [9]: 24%; IC50 [10]: > 10000 nM; IC50 [11]: > 10000 nM; IC50 [12]: > 10000 nM; IC50 [13]: > 10000 nM; permeability [6]: 3.9%; remaining at 0.25 h [7]: 91%; Activity [3]: 99.4%
 |  | 85% | < 20 µg/mL |  | O=C(NCCCn1ccnc1)Nc1n[nH]c2cc(Cl)c(-c3ccccc3)cc12 | 
 |  | 92% | < 20 µg/mL |  | O=C(Nc1ccccc1)Nc1n[nH]c2cc(Cl)c(-c3ccccc3)cc12 | IC50 [14]: > 10000 nM; inhibition [15]: < 50%; IC50 [16]: 270 nM; inhibition [17]: < 50%; inhibition [18]: 81%; inhibition [19]: < 50%
 | 3.9 | 19% | < 20 µg/mL | 80 nM | CCCC(=O)Nc1n[nH]c2cc(Cl)c(-c3ccc(O)cc3)cc12 | permeability [6]: 8.02%
 | 2.4 | 56% | 4 µg/mL (≈ 12.7 µM) |  | CCCC(=O)Nc1n[nH]c2c(F)c(F)c(-c3ccccc3)cc12 | remaining at 0.25 h [7]: 86%
 | 3.1 |  | < 20 µg/mL |  | O=C(CN1CCOCC1)Nc1n[nH]c2cc(Cl)ccc12 | 
> 10000 nM |  |  |  |  | CCCC(=O)Nc1n[nH]c2cc(Cl)c(-c3ccc(OCc4ccccc4)cc3)cc12 | 
 | 3 | 93% | 54 µg/mL (≈ 226 µM) |  | CCCC(=O)Nc1n[nH]c2c(F)c(F)ccc12 | permeability [6]: 16.33%; remaining at 0.25 h [7]: 98%
> 50000 nM |  | 4% | 67 µg/mL (≈ 227 µM) | 22000 nM | CCCC(=O)Nc1n[nH]c2cc(-c3ccc(O)cc3)ccc12 | permeability [6]: 15.25%; remaining at 0.25 h [7]: 58%; Activity [3]: 97.3%
> 10000 nM | 4.4 | 10% | < 20 µg/mL | 70 nM | CCCC(=O)Nc1n[nH]c2cc(-c3ccc(O)cc3)c(Br)cc12 | inhibition at 10 µM [9]: 7%; IC50 [10]: > 10000 nM; IC50 [11]: > 10000 nM; IC50 [12]: > 10000 nM; IC50 [13]: > 10000 nM; remaining at 0.25 h [7]: 91%; Activity [3]: 99.3%
4460 nM |  |  |  |  | CCCC(=O)Nc1n[nH]c2cc(Cl)c(-c3ccc([N+](=O)[O-])cc3)cc12 | 
13800 nM |  |  |  | 2700 nM | CCCC(=O)Nc1n[nH]c2cc(-c3cc(F)cc(F)c3)ccc12 | 
 | 3.53 |  | < 20 µg/mL |  | CC(C(=O)Nc1n[nH]c2cc(Cl)c(-c3ccccc3)cc12)N1CCCCC1 (centres undefined) | 
 | 2.2 |  |  |  | CCC(=O)Nc1n[nH]c2cc(Cl)ccc12 | Activity [3]: 92.8%; solubility ([4]; read-out: solubility): 168 µg/mL (≈ 751 µM)
830 nM |  |  |  | 130 nM | CCCC(=O)Nc1n[nH]c2cc(Cl)c(-c3ccc(F)cc3)cc12 | 
 |  | 100% | > 208 µg/mL |  | CN1CCN(CCCNC(=O)Nc2n[nH]c3cc(Cl)c(-c4ccccc4)cc23)CC1 | 
1750 nM |  |  |  |  | CCCC(=O)Nc1n[nH]c2cc(Cl)c(-c3ccc(C)cc3)cc12 | 
1200 nM |  |  |  | 5900 nM | CCCC(=O)Nc1n[nH]c2cc(-c3cccnc3)ccc12 | 
< 400 nM | 4.1 | 4% | < 20 µg/mL | 30 nM | CCCC(=O)Nc1n[nH]c2cc(Cl)c(-c3ccoc3)cc12 | permeability [6]: 12.3%; remaining at 0.25 h [7]: 45%
980 nM |  |  |  |  | CCCC(=O)Nc1n[nH]c2cc(Cl)c(-c3ccc(N)cc3)cc12 | 
